The source of these data is ChEMBL document CHEMBL1132437, “Synthesis and antimicrobial activity of 4H-4-oxoquinolizine derivatives: consequences of structural modification at the C-8 position” (1999).

Converted amounts (≈) assume the structure as drawn. A value given as a limit tells only on which side of the number the result lay.

Assay [1] concerns Burkholderia cepacia. In words: In vitro antibacterial activity against gram negative Pseudomonas cepacia 2961. Format: functional. Summed up:
(§1)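 Agar dilution MIC determination following the National Committee for Clinical Laboratory Standards recommendations.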

Assay [2] deals with Streptococcus pyogenes. In words: In vitro antibacterial activity against gram positive Streptococcus pyogenes 930. In kind it is functional. Summed up:
as §1

Assay [3] relates to Enterococcus faecium. In words: In vitro antibacterial activity against gram-positive Enterococcus faecium ATCC 8043. In kind it is functional. Summed up:
as §1

Assay [4] concerns Escherichia coli. Put plainly: In vitro antibacterial activity against gram negative Escherichia coli KNK 437. Format: functional. The following applies: Escherichia coli; read-out: MIC. Put shortly:
as §1

Assay [5] relates to Staphylococcus aureus. In words: In vivo efficacy against Staphylococcus aureus NCTC 10649M in mouse protection test after p.o. administration. In kind it is functional. Put shortly: (§2)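 Mouse protection model: mice infected intravenously with 100-fold LD50 of the organism. Compound given by subcutaneous injection or oral gavage at 1 and 5 h after infection, over a dose range. Deaths tracked for 7 days post-inoculation. ED50 is the dose giving 50% survival of treated mice over the trial.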

The subject of assay [6] is Escherichia coli. Put plainly: In vivo efficacy against Escherichia coli JUHL in mouse protection test after subcutaneous administration. Format: functional. Summed up: as §2
Assay [7] has as its system Mus musculus. Put plainly: InIn vivo efficacy against Escherichia coli JUHL in mouse protection test after administration by oral gavage. Format: functional. Put shortly: as §2
The test system of assay [8] is Staphylococcus aureus. In words: In vitro antibacterial activity against gram-positive Staphylococcus aureus NCTC 10649M. In kind it is functional. Summed up: as §1
Assay [9] concerns Staphylococcus aureus. In words: In vivo efficacy against Staphylococcus aureus NCTC 10649M in mouse. In kind it is functional. Particulars: Staphylococcus aureus; read-out: ED50. Summed up: as §2
In assay [10] the test system is Pseudomonas aeruginosa. In words: In vitro antibacterial activity against Gram-negative Pseudomonas aeruginosa 5007. Format: functional. Summed up: as §1
The test system of assay [11] is Staphylococcus aureus. Put plainly: In vitro antibacterial activity against gram-positive Staphylococcus aureus 1775. In kind it is functional. Summed up:
as §1

Assay [12] relates to Streptococcus pneumoniae. In words: In vivo efficacy against Streptococcus pneumoniae ATCC 6303 in mouse protection test after s.c. administration. In kind it is functional. Summed up:
as §2

For assay [13], the system named is Pseudomonas aeruginosa. Put plainly: In vivo efficacy against Pseudomonas aeruginosa 5007 in mouse protection test after subcutaneous administration. In kind it is functional. The following applies: Pseudomonas aeruginosa, sc; read-out: ED50. Put shortly: as §2
Assay [14] relates to Mus musculus. In words: In vivo efficacy against Streptococcus pneumoniae ATCC 6303 in mouse protection test after administration by oral gavage. In kind it is functional. Summed up:
as §2

Assay [15] relates to Mus musculus. In words: In vivo efficacy against Pseudomonas aeruginosa 5007 in mouse protection test after administration by oral gavage. In kind it is functional. Summed up: as §2
The subject of assay [16] is Escherichia coli. Put plainly: In vivo efficacy against Escherichia coli JUHL in mouse protection test after p.o. administration. Format: functional. Summed up: as §2
For assay [17], the system named is Pseudomonas aeruginosa. In words: In vitro antibacterial activity against gram negative P. aeruginosa DPHP 5263. Format: functional. Put shortly:
as §1

Assay [18] has as its system Escherichia coli. In words: In vitro antibacterial activity against Escherichia coli KNK 437 a ciprofloxacin less sensitive strain. In kind it is functional. Summed up: as §1
Assay [19] relates to Mus musculus. In words: In vivo efficacy against Escherichia coli JUHL in mouse protection test after administration by oral gavage. Format: functional. Summed up:
as §2

Assay [20] has as its system Pseudomonas aeruginosa. In words: In vivo efficacy against Pseudomonas aeruginosa 5007 in mouse protection test after administration by oral gavage. In kind it is functional. Particulars: Pseudomonas aeruginosa, po; read-out: ED50. Summed up: as §2
The subject of assay [21] is Mus musculus. Put plainly: IIn vivo efficacy against Escherichia coli JUHL in mouse protection test after administration by oral gavage. Format: functional. Summed up: as §2
Assay [22] deals with Mus musculus. Put plainly: IIn vivo efficacy against Streptococcus pneumoniae ATCC 6303 in mouse protection test after oral administration by oral gavage.
Setting [23] is: Burkholderia cepacia, read-out: MIC.
[24] abbreviates: Streptococcus pyogenes, read-out: MIC.
The mark [25] stands for this setting: Enterococcus faecium, ATCC 8043, read-out: MIC.
The mark [26] stands for this setting: Staphylococcus aureus, po, read-out: ED50.
The mark [27] stands for this setting: Escherichia coli, sc, read-out: ED50.
The mark [28] stands for this setting: Staphylococcus aureus, NCTC 10649, read-out: MIC.
Setting [29] is: Pseudomonas aeruginosa, read-out: MIC.
Setting [30] is: Staphylococcus aureus, read-out: MIC.
The mark [31] stands for this setting: Streptococcus pneumoniae, sc, read-out: ED50.
Where [32] appears, read: Pseudomonas aeruginosa, DPHP 5263, read-out: MIC.

Turning to `Cc1c(N2CC[C@H](C)[C@@H](N)C2)c(F)cn2c(=O)c(C(=O)O)cc(C3CC3)c12`, the minimum inhibitory concentration (MIC) in assay [1] (setting [23]) turned out to be 3.1 µg/mL (≈ 8.3 µM); in assay [2] (setting [24]) it was 0.02 µg/mL (≈ 0.0536 µM); in [3] (setting [25]), 0.05 µg/mL (≈ 0.134 µM); in assay [4], 0.39 µg/mL (≈ 1.04 µM); in assay [8] (setting [28]), 0.01 µg/mL (≈ 0.0268 µM); in [10] (setting [29]) it was 0.39 µg/mL (≈ 1.04 µM). Further, the MIC in [11] (setting [30]) was determined as 0.39 µg/mL (≈ 1.04 µM). The ED50 is 1.9 mg/kg in assay [5] (setting [26]), 1.7 mg/kg in [6] (setting [27]), 2.3 mg/kg in [7] and 0.5 mg/kg in assay [9].
For `Cc1c(N2CC[C@@H](C)[C@H](N)C2)c(F)cn2c(=O)c(C(=O)O)cc(C3CC3)c12`, the median effective dose (ED50) was 2.1 mg/kg in assay [12] (setting [31]); 24.5 mg/kg in [13]; 1 mg/kg in assay [14]; 4.3 mg/kg in assay [5] (setting [26]); 0.6 mg/kg in assay [6] (setting [27]); more than 50 mg/kg in [15]. Moreover, the median effective dose (ED50) in assay [9] was 1 mg/kg; in assay [16] (Escherichia coli, po, read-out: ED50) it was 3 mg/kg.
On to `Cc1c(N2C[C@H]3CNC[C@H]3C2)c(F)cn2c(=O)c(C(=O)O)cc(C3CC3)c12`, for which the ED50 in [12] (setting [31]) is 1.3 mg/kg; in [13], 6.4 mg/kg; in [19], 5 mg/kg; in assay [14], 25.2 mg/kg; in assay [20] it was 58.7 mg/kg; in assay [5] (setting [26]), 12.5 mg/kg. Further, the 50% effective dose (ED50) in assay [6] (setting [27]) is 0.7 mg/kg; in [9], 1.2 mg/kg. Moreover, the MIC in assay [1] (setting [23]) worked out at 3.1 µg/mL (≈ 8.35 µM); in [17] (setting [32]), 6.2 µg/mL (≈ 16.7 µM); in [18] it was 0.2 µg/mL (≈ 0.538 µM); in [2] (setting [24]), 0.1 µg/mL (≈ 0.269 µM); in [3] (setting [25]), 0.1 µg/mL (≈ 0.269 µM); in [8] (setting [28]), 0.05 µg/mL (≈ 0.135 µM). Further, the minimum inhibitory concentration (MIC) came out at 0.2 µg/mL (≈ 0.538 µM) in [10] (setting [29]) and 6.2 µg/mL (≈ 16.7 µM) in assay [11] (setting [30]).
Take `Cc1c(N2C[C@H]3NCCO[C@@H]3C2)c(F)cn2c(=O)c(C(=O)O)cc(C3CC3)c12`: the minimum inhibitory concentration (MIC) in assay [1] (setting [23]) was found to be 3.1 µg/mL (≈ 8 µM); in assay [17] (setting [32]) it was 25 µg/mL (≈ 64.5 µM); in [2] (setting [24]), 0.2 µg/mL (≈ 0.516 µM); in [3] (setting [25]), 0.2 µg/mL (≈ 0.516 µM); in assay [4], 0.78 µg/mL (≈ 2.01 µM); in assay [8] (setting [28]), 0.05 µg/mL (≈ 0.129 µM). Moreover, the values for the MIC in [10] (setting [29]) and in assay [11] (setting [30]) were 1.56 µg/mL (≈ 4.03 µM) and 0.78 µg/mL (≈ 2.01 µM), respectively. Besides, the 50% effective dose (ED50) is more than 32 mg/kg in assay [13]; 11.5 mg/kg in assay [5] (setting [26]); more than 5 mg/kg in assay [6] (setting [27]); more than 50 mg/kg in assay [15]; more than 20 mg/kg in assay [21]; 6 mg/kg in [9].
As for `Cc1c(N2CC[C@H](N)C2)c(F)cn2c(=O)c(C(=O)O)cc(C3CC3)c12` (stereo in doubt; -(S)-3i) [ABT-719], the MIC in assay [1] was 0.39 µg/mL (≈ 1.13 µM); in assay [17], 0.39 µg/mL (≈ 1.13 µM); in [18], 0.02 µg/mL (≈ 0.0579 µM); in assay [2], 0.02 µg/mL (≈ 0.0579 µM); in assay [3], 0.02 µg/mL (≈ 0.0579 µM); in [8], 0.01 µg/mL (≈ 0.029 µM). Also, the MIC in assay [10] amounted to 0.05 µg/mL (≈ 0.145 µM); in [11], 0.78 µg/mL (≈ 2.26 µM).
`Cc1c(N2CC[C@H](C)[C@H](N)C2)c(F)cn2c(=O)c(C(=O)O)cc(C3CC3)c12` (stereo in doubt; 3ss): the median effective dose (ED50) in assay [12] was found to be 1 mg/kg; in [22] it was 2 mg/kg; in [5], 0.8 mg/kg; in [6], 0.6 mg/kg; in [9], 3.3 mg/kg; in [16], 1.4 mg/kg. For the same compound, the minimal inhibitory concentration (MIC) in assay [1] (setting [23]) was 1.56 µg/mL (≈ 4.18 µM); in assay [17] (setting [32]) it was 12.5 µg/mL (≈ 33.5 µM); in assay [2] (setting [24]) it was 0.1 µg/mL (≈ 0.268 µM); in assay [3] (setting [25]) it was 0.2 µg/mL (≈ 0.536 µM); in [4] it was 0.39 µg/mL (≈ 1.04 µM); in assay [8] (setting [28]), 0.05 µg/mL (≈ 0.134 µM). For the same compound, the MIC stood at 0.78 µg/mL (≈ 2.09 µM) in assay [10] (setting [29]) and 1.56 µg/mL (≈ 4.18 µM) in [11] (setting [30]).

One may read the MIC as the smallest concentration in the dilution series that meets the test's criterion for growth inhibition. As usually defined, the ED50 is the dose that gives a 50% effect, or the effect in half of the subjects.
